Experimental data from ChEMBL document CHEMBL1154716, “Synthesis of some new S-triazine based chalcones and their derivatives as potent antimicrobial agents” (2010).
The source made the active and inactive calls.

Assays:
Bacillus cereus [1] = test: Antimicrobial activity against Bacillus cereus at 10 ug/disk after 24 hrs by disk diffusion assay; assay type: functional
Procedure, shortened: (§1)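 Disc diffusion on 4 mm filter discs. Bacteria are grown overnight in LB at 28 C, then adjusted in saline to 1.0 × 10^5 cfu/ml. The suspension is mixed into top agar over peptone agar plates. Plates are incubated 24 h at 28 C, and growth-inhibition zone diameter is measured. Streptomycin and ampicillin controls are applied from a 1 mg/ml stock. Tests are done in duplicate.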

Micrococcus flavus [2] = test: Antimicrobial activity against Micrococcus flavus at 10 ug/disk after 24 hrs by disk diffusion assay; assay type: functional; conditions: read-out: IZ; procedure, shortened: as §1
Staphylococcus aureus [3] = test: Antimicrobial activity against Staphylococcus aureus at 10 ug/disk after 24 hrs by disk diffusion assay; assay type: functional; procedure, shortened: as §1
Escherichia coli [4] = test: Antimicrobial activity against Escherichia coli at 10 ug/disk after 24 hrs by disk diffusion assay; assay type: functional; procedure, shortened: as §1
Pseudomonas aeruginosa [5] = test: Antimicrobial activity against Pseudomonas aeruginosa at 10 ug/disk after 24 hrs by disk diffusion assay; assay type: functional; procedure, shortened: as §1
Enterobacter cloacae [6] = test: Antimicrobial activity against Enterobacter cloacae at 10 ug/disk after 24 hrs by disk diffusion assay; assay type: functional; procedure, shortened: as §1
Salmonella typhimurium [7] = test: Antimicrobial activity against Salmonella Typhimurium at 10 ug/disk after 24 hrs by disk diffusion assay; assay type: functional, organism-based; conditions: Salmonella enterica subsp. enterica serovar Typhimurium; procedure, shortened: as §1
Listeria monocytogenes [8] = test: Antimicrobial activity against Listeria monocytogenes at 10 ug/disk after 24 hrs by disk diffusion assay; assay type: functional; procedure, shortened: as §1
Bacillus cereus [9] = test: Antimicrobial activity against Bacillus cereus at 1 umol/disk after 24 hrs by disk diffusion assay; assay type: functional; procedure, shortened: as §1
Micrococcus flavus [10] = test: Antimicrobial activity against Micrococcus flavus at 1 umol/disk after 24 hrs by disk diffusion assay; assay type: functional; procedure, shortened: as §1
Staphylococcus aureus [11] = test: Antimicrobial activity against Staphylococcus aureus at 1 umol/disk after 24 hrs by disk diffusion assay; assay type: functional; procedure, shortened: as §1
Escherichia coli [12] = test: Antimicrobial activity against Escherichia coli at 1 umol/disk after 24 hrs by disk diffusion assay; assay type: functional; procedure, shortened: as §1
Pseudomonas aeruginosa [13] = test: Antimicrobial activity against Pseudomonas aeruginosa at 1 umol/disk after 24 hrs by disk diffusion assay; assay type: functional; procedure, shortened: as §1
Enterobacter cloacae [14] = test: Antimicrobial activity against Enterobacter cloacae at 1 umol/disk after 24 hrs by disk diffusion assay; assay type: functional; procedure, shortened: as §1
Salmonella typhimurium [15] = test: Antimicrobial activity against Salmonella Typhimurium at 1 umol/disk after 24 hrs by disk diffusion assay; assay type: functional, organism-based; conditions: Salmonella enterica subsp. enterica serovar Typhimurium; procedure, shortened: as §1
Listeria monocytogenes [16] = test: Antimicrobial activity against Listeria monocytogenes at 1 umol/disk after 24 hrs by disk diffusion assay; assay type: functional; procedure, shortened: as §1
Bacillus cereus [17] = test: Antimicrobial activity against Bacillus cereus at 1 umol/spot after 18 hrs by TLC-bioautographic method; assay type: functional
Procedure, shortened: (§2)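 TLC bioautography. Samples are spotted on silica gel TLC plates, then sprayed with bacteria (1.0 × 10^5 cfu/ml) in tryptic soy broth. Plates are incubated 18 h at 37 C and sprayed with 3% aqueous p-iodonitrotetrazolium violet. After a further 3 h, growth is stopped with 70% EtOH. White zones on a pink background are scored as inhibition-zone diameter with standard errors.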

Micrococcus flavus [18] = test: Antimicrobial activity against Micrococcus flavus at 1 umol/spot after 18 hrs by TLC-bioautographic method; assay type: functional; procedure, shortened: as §2
Staphylococcus aureus [19] = test: Antimicrobial activity against Staphylococcus aureus at 1 umol/spot after 18 hrs by TLC-bioautographic method; assay type: functional; procedure, shortened: as §2
Escherichia coli [20] = test: Antimicrobial activity against Escherichia coli at 1 umol/spot after 18 hrs by TLC-bioautographic method; assay type: functional; procedure, shortened: as §2
Pseudomonas aeruginosa [21] = test: Antimicrobial activity against Pseudomonas aeruginosa at 1 umol/spot after 18 hrs by TLC-bioautographic method; assay type: functional; procedure, shortened: as §2
Enterobacter cloacae [22] = test: Antimicrobial activity against Enterobacter cloacae at 1 umol/spot after 18 hrs by TLC-bioautographic method; assay type: functional; procedure, shortened: as §2
Salmonella typhimurium [23] = test: Antimicrobial activity against Salmonella Typhimurium at 1 umol/spot after 18 hrs by TLC-bioautographic method; assay type: functional; procedure, shortened: as §2
Listeria monocytogenes [24] = test: Antimicrobial activity against Listeria monocytogenes at 1 umol/spot after 18 hrs by TLC-bioautographic method; assay type: functional; procedure, shortened: as §2
Bacillus cereus [25] = test: Antimicrobial activity against Bacillus cereus after 24 hrs by microdilution technique; assay type: functional
Procedure, shortened: (§3)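 Broth microdilution in LB medium. Inoculum is 1.0 × 10^4 cfu per well, from a saline-adjusted suspension of 1.0 × 10^5 cfu/ml. Compounds are dissolved in DMSO. Incubated 24 h at 28 C. MIC is the lowest concentration with no visible growth under a binocular microscope. MBC is read by subculture into fresh broth for 72 h, with no growth taken as 99.5% kill. OD is read at 655 nm.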

Micrococcus flavus [26] = test: Antimicrobial activity against Micrococcus flavus after 24 hrs by microdilution technique; assay type: functional; procedure, shortened: as §3
Staphylococcus aureus [27] = test: Antimicrobial activity against Staphylococcus aureus after 24 hrs by microdilution technique; assay type: functional; procedure, shortened: as §3
Escherichia coli [28] = test: Antimicrobial activity against Escherichia coli after 24 hrs by microdilution technique; assay type: functional; procedure, shortened: as §3
Pseudomonas aeruginosa [29] = test: Antimicrobial activity against Pseudomonas aeruginosa after 24 hrs by microdilution technique; assay type: functional; procedure, shortened: as §3
Enterobacter cloacae [30] = test: Antimicrobial activity against Enterobacter cloacae after 24 hrs by microdilution technique; assay type: functional; procedure, shortened: as §3
Salmonella typhimurium [31] = test: Antimicrobial activity against Salmonella Typhimurium after 24 hrs by microdilution technique; assay type: functional, Salmonella enterica subsp. enterica serovar Typhimurium; procedure, shortened: as §3
Listeria monocytogenes [32] = test: Antimicrobial activity against Listeria monocytogenes after 24 hrs by microdilution technique; assay type: functional; procedure, shortened: as §3
[33] = Salmonella enterica subsp. enterica serovar Typhimurium

COc1ccccc1-c1cc(-c2ccc(Nc3nc(Nc4ccccc4)nc(Nc4ccccc4)n3)cc2)nc(N)n1
0.09 millimeter: inhibition zone (IZ) (Listeria monocytogenes [24])
6 mm: zone of inhibition at 10 µg/disc (Micrococcus flavus [2])
0.06 millimeter: inhibition zone (IZ) (Micrococcus flavus [18])
724 µM: MBC (Listeria monocytogenes [32]) | MIC (Listeria monocytogenes [32])
90.5 µM: MIC (Bacillus cereus [25]) | MIC (Micrococcus flavus [26]) | MIC (Staphylococcus aureus [27])
0.03 millimeter: inhibition zone (IZ) (Micrococcus flavus [10]) | inhibition zone (IZ) (Staphylococcus aureus [19])
362 µM: MBC (Escherichia coli [28]) | MBC (Pseudomonas aeruginosa [29]) | MBC (Enterobacter cloacae [30]) | MBC (Salmonella typhimurium [31]; Salmonella enterica)
181 µM: MBC (Bacillus cereus [25]) | MBC (Micrococcus flavus [26]) | MBC (Staphylococcus aureus [27]) | MIC (Escherichia coli [28]) | MIC (Pseudomonas aeruginosa [29]) | MIC (Enterobacter cloacae [30]) | MIC (Salmonella typhimurium [31]; Salmonella enterica)
inactive: inhibition zone (IZ) (Bacillus cereus [1]) | inhibition zone (IZ) (Staphylococcus aureus [3]) | inhibition zone (IZ) (Escherichia coli [4]) | inhibition zone (IZ) (Pseudomonas aeruginosa [5]) | inhibition zone (IZ) (Enterobacter cloacae [6]) | inhibition zone (IZ) (Salmonella typhimurium [7]) | inhibition zone (IZ) (Listeria monocytogenes [8]) | inhibition zone (IZ) (Bacillus cereus [9]) | inhibition zone (IZ) (Staphylococcus aureus [11]) | inhibition zone (IZ) (Escherichia coli [12]) | inhibition zone (IZ) (Pseudomonas aeruginosa [13]) | inhibition zone (IZ) (Enterobacter cloacae [14]) | inhibition zone (IZ) (Salmonella typhimurium [15]) | inhibition zone (IZ) (Listeria monocytogenes [16]) | inhibition zone (IZ) (Bacillus cereus [17]) | inhibition zone (IZ) (Escherichia coli [20]) | inhibition zone (IZ) (Pseudomonas aeruginosa [21]) | inhibition zone (IZ) (Enterobacter cloacae [22]) | inhibition zone (IZ) (Salmonella typhimurium [23]; [33])

CC(=O)N1N=C(c2ccc(Nc3nc(Nc4ccccc4)nc(Nc4ccccc4)n3)cc2)CC1c1ccco1 (stereo not given)
756 µM: MBC (Bacillus cereus [25]) | MBC (Micrococcus flavus [26]) | MBC (Staphylococcus aureus [27]) | MIC (Staphylococcus aureus [27]) | MBC (Escherichia coli [28]) | MBC (Pseudomonas aeruginosa [29]) | MIC (Pseudomonas aeruginosa [29]) | MIC (Enterobacter cloacae [30]) | MIC (Salmonella typhimurium [31]; Salmonella enterica) | MIC (Listeria monocytogenes [32])
10 mm: zone of inhibition at 10 µg/disc (Micrococcus flavus [2])
0.07 millimeter: inhibition zone (IZ) (Staphylococcus aureus [19])
378 µM: MIC (Bacillus cereus [25]) | MIC (Micrococcus flavus [26]) | MIC (Escherichia coli [28])
0.09 millimeter: inhibition zone (IZ) (Enterobacter cloacae [22]) | inhibition zone (IZ) (Salmonella typhimurium [23])
0.05 millimeter: inhibition zone (IZ) (Micrococcus flavus [10])
inactive: inhibition zone (IZ) (Bacillus cereus [1]) | inhibition zone (IZ) (Staphylococcus aureus [3]) | inhibition zone (IZ) (Escherichia coli [4]) | inhibition zone (IZ) (Pseudomonas aeruginosa [5]) | inhibition zone (IZ) (Enterobacter cloacae [6]) | inhibition zone (IZ) (Salmonella typhimurium [7]) | inhibition zone (IZ) (Listeria monocytogenes [8]) | inhibition zone (IZ) (Bacillus cereus [9]) | inhibition zone (IZ) (Staphylococcus aureus [11]) | inhibition zone (IZ) (Escherichia coli [12]) | inhibition zone (IZ) (Pseudomonas aeruginosa [13]) | inhibition zone (IZ) (Enterobacter cloacae [14]) | inhibition zone (IZ) (Salmonella typhimurium [15]) | inhibition zone (IZ) (Listeria monocytogenes [16]) | inhibition zone (IZ) (Bacillus cereus [17]) | inhibition zone (IZ) (Micrococcus flavus [18]) | inhibition zone (IZ) (Escherichia coli [20]) | inhibition zone (IZ) (Pseudomonas aeruginosa [21]) | MBC (Enterobacter cloacae [30]) | MBC (Salmonella typhimurium [31]; [33]) | MBC (Listeria monocytogenes [32])
0.08 millimeter: inhibition zone (IZ) (Listeria monocytogenes [24])

Nc1nc(-c2ccc(Nc3nc(Nc4ccccc4)nc(Nc4ccccc4)n3)cc2)cc(-c2cccs2)n1
6 mm: zone of inhibition at 10 µg/disc (Micrococcus flavus [2])
0.03 millimeter: inhibition zone (IZ) (Staphylococcus aureus [19])
0.08 millimeter: inhibition zone (IZ) (Micrococcus flavus [18]) | inhibition zone (IZ) (Enterobacter cloacae [22]) | inhibition zone (IZ) (Listeria monocytogenes [24])
0.04 millimeter: inhibition zone (IZ) (Micrococcus flavus [10])
378 µM: MBC (Bacillus cereus [25]) | MBC (Micrococcus flavus [26]) | MBC (Staphylococcus aureus [27]) | MBC (Escherichia coli [28]) | MBC (Enterobacter cloacae [30]) | MBC (Salmonella typhimurium [31]; Salmonella enterica)
756 µM: MBC (Pseudomonas aeruginosa [29]) | MIC (Pseudomonas aeruginosa [29]) | MBC (Listeria monocytogenes [32]) | MIC (Listeria monocytogenes [32])
0.09 millimeter: inhibition zone (IZ) (Bacillus cereus [17]) | inhibition zone (IZ) (Salmonella typhimurium [23])
189 µM: MIC (Bacillus cereus [25]) | MIC (Micrococcus flavus [26]) | MIC (Staphylococcus aureus [27]) | MIC (Escherichia coli [28]) | MIC (Enterobacter cloacae [30]) | MIC (Salmonella typhimurium [31]; Salmonella enterica)
inactive: inhibition zone (IZ) (Bacillus cereus [1]) | inhibition zone (IZ) (Staphylococcus aureus [3]) | inhibition zone (IZ) (Escherichia coli [4]) | inhibition zone (IZ) (Pseudomonas aeruginosa [5]) | inhibition zone (IZ) (Enterobacter cloacae [6]) | inhibition zone (IZ) (Salmonella typhimurium [7]) | inhibition zone (IZ) (Listeria monocytogenes [8]) | inhibition zone (IZ) (Bacillus cereus [9]) | inhibition zone (IZ) (Staphylococcus aureus [11]) | inhibition zone (IZ) (Escherichia coli [12]) | inhibition zone (IZ) (Pseudomonas aeruginosa [13]) | inhibition zone (IZ) (Enterobacter cloacae [14]) | inhibition zone (IZ) (Salmonella typhimurium [15]) | inhibition zone (IZ) (Listeria monocytogenes [16]) | inhibition zone (IZ) (Escherichia coli [20]) | inhibition zone (IZ) (Pseudomonas aeruginosa [21])
